ChEMBL document CHEMBL1127572, “Hypoxia-selective antitumor agents. 9. Structure-activity relationships for hypoxia-selective cytotoxicity among analogues of 5-[N,N-bis(2-chloroethyl)amino]-2,4-dinitrobenzamide” (J Med Chem, 1994)
In brackets after ≈: the same amount, converted by molar mass.

Legend:
[1] = Ratio of the cytotoxicities against drug induced aerobic Walker cells and chinese hamster ovary fibroblast line AA8; assay type: functional
How it was run: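 IC50 in AA8 divided by IC50 in Walker 256 (WS) cells. Walker cells were seeded at 225 cells/0.15 mL with continuous aerobic drug exposure over 4 days, read by MTT. Ratios are interexperiment means.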

CHO-AA8 = assay: Aerobic cytotoxicity was assessed in a growth inhibition assay using log phase cultures of the chinese hamster ovary fibroblast line AA8; assay type: functional, cell-based
How it was run: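 AA8 Chinese hamster ovary cells seeded at 200 cells/well, grown 24 h, then exposed 18 h to five 2-fold serial dilutions in duplicate. Drug washed out, cells grown a further 78 h, density read by methylene blue staining. IC50 = concentration giving 50% growth inhibition versus controls. Values are means ± SEM.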

[2] = Tested for hypersensitivity factor which is the ratio of cytotoxicities against aerobic UV4 cells and chinese hamster ovary fibroblast line AA8
UV4 [3] = assay: Tested for the product of drug concentration and exposure time required to reduce UV4 cell survival to 10% under hypoxic condition by clonogenic assay
UV4 [4] = assay: The ratio of the cytotoxicities against UV4 cell line in the air and N2 was measured using clonogenic assay; assay type: functional, Cricetulus griseus
How it was run: (§1)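 UV4 cells (10^6/mL, stirred 10 mL suspensions) were gassed with 5% CO2 in air or in N2 after 60 min pre-equilibration, with clonogenic survival sampled over time. Concentrations giving similar kill rates under each gas were chosen. Ratio = CT10(air)/CT10(N2). Mean ± SEM of separate experiments.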

[5] = Solubility (alpha-MEM culture medium, containing 5% fetal calf serum); assay type: physicochemical; conditions: alpha-MEM culture medium with 5% fetal calf serum; read-out: S
How it was run: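 Solubility (mM) in α-MEM with 5% fetal calf serum, measured at ambient temperature by UV spectroscopy.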

[6] = The ratio of the cytotoxicities against UV4 cell line in the air and N2 was measured using clonogenic assay.; assay type: functional; how it was run: as §1

Row | SMILES | IC50 ratio [1] | IC50 (CHO-AA8; Cricetulus griseus, CHO-AA8) [µM] | IC50 ratio [2] | CT10 (UV4 [3]) [µM·h] | CT10 ratio (UV4 [4]) | solubility [5] [µM] | IC50 (CHO-AA8; cho-aa8) [µM] | CT10 ratio [6]
1 | NC(=O)c1cc(N(CCI)CCI)c([N+](=O)[O-])cc1[N+](=O)[O-] | 5.2 | 34 | 2.6 | 4.4 | 42 | 35 (≈ 18.7 µg/mL) | – | –
2 | NC(=O)c1cc(N(CCBr)CCBr)c([N+](=O)[O-])cc1[N+](=O)[O-] | 3.1 | 57 | 7.5 | 8 | 20 | 42 (≈ 18.5 µg/mL) | – | –
3 | O=C(NCC(O)CO)c1cc(N(CCCl)CCCl)c([N+](=O)[O-])cc1[N+](=O)[O-] (stereo not given) | 1.6 | 1930 | 4.4 | 465 | 8.6 | 7400 (≈ 3150 µg/mL) | – | –
4 | NC(=O)c1cc(N(CCCl)CCCl)c([N+](=O)[O-])cc1[N+](=O)[O-] | 4.1 | – | 6.8 | 95 | 58 | 190 (≈ 66.7 µg/mL) | 470 | –
5 | CS(=O)(=O)OCCN(CCOS(C)(=O)=O)c1cc(C(N)=O)c([N+](=O)[O-])cc1[N+](=O)[O-] | >3 | – | >4 | 70 | 17 | 530 (≈ 249 µg/mL) | – | –
6 | O=C(c1cc(N(CCCl)CCCl)c([N+](=O)[O-])cc1[N+](=O)[O-])N1CCOCC1 | 4.1 | 240 | 23 | 125 | 1.3 | 30 (≈ 12.6 µg/mL) | – | –
7 | O=C(O)CCNC(=O)c1cc(N(CCCl)CCCl)c([N+](=O)[O-])cc1[N+](=O)[O-] | 1.5 | 6100 | 1.1 | 12000 | 2.3 | 11000 (≈ 4660 µg/mL) | – | –
8 | CS(=O)(=O)OCCN(CCCl)c1cc(C(N)=O)c([N+](=O)[O-])cc1[N+](=O)[O-] | 6 | 945 | 13 | 48 | – | 840 (≈ 345 µg/mL) | – | 60
9 | C[N+](C)([O-])CCNC(=O)c1cc(N(CCCl)CCCl)c([N+](=O)[O-])cc1[N+](=O)[O-] | 2.3 | 7290 | 1.7 | 4500 | 8 | > 42000 | – | –
10 | NC(=S)c1cc(N(CCCl)CCCl)c([N+](=O)[O-])cc1[N+](=O)[O-] | >1 | > 25 | >2 | 19 | >3 | 38 (≈ 14 µg/mL) | – | –
11 | CS(=O)(=O)NS(=O)(=O)c1cc(N(CCCl)CCCl)c([N+](=O)[O-])cc1[N+](=O)[O-] | 1.5 | 466 | 1 | 980 | 5.2 | 32000 (≈ 14900 µg/mL) | – | –
12 | CN(C)CCNC(=O)c1cc(N(CCCl)CCCl)c([N+](=O)[O-])cc1[N+](=O)[O-] | 5.6 | 220 | 3.9 | 21 | 60 | 35000 (≈ 14800 µg/mL) | – | –
13 | O=C(NCCO)c1cc(N(CCCl)CCCl)c([N+](=O)[O-])cc1[N+](=O)[O-] | – | > 100 | – | – | – | 100 (≈ 39.5 µg/mL) | – | –
14 | N#Cc1cc(N(CCCl)CCCl)c([N+](=O)[O-])cc1[N+](=O)[O-] | 3.2 | 24 | 6.8 | 10 | 8.5 | 120 (≈ 40 µg/mL) | – | –
15 | NC(=O)c1cc(NCCCl)c([N+](=O)[O-])cc1[N+](=O)[O-] | 380 | 748 | 1.4 | – | – | – | – | –
16 | O=C(NCCN1CCOCC1)c1cc(N(CCCl)CCCl)c([N+](=O)[O-])cc1[N+](=O)[O-] | 3.7 | 920 | 3 | 83 | 45 | 4700 (≈ 2180 µg/mL) | – | –
17 | CCN(CCCl)c1cc(C(N)=O)c([N+](=O)[O-])cc1[N+](=O)[O-] | >1 | > 97 | – | > 300 | – | 160 (≈ 50.7 µg/mL) | – | –
18 | NS(=O)(=O)c1cc(N(CCCl)CCCl)c([N+](=O)[O-])cc1[N+](=O)[O-] | 1.7 | 2 | 1.5 | 5.7 | 2.1 | 160 (≈ 62 µg/mL) | – | –
19 | CNC(=O)c1cc(N(CCCl)CCCl)c([N+](=O)[O-])cc1[N+](=O)[O-] | – | > 100 | – | > 360 | – | 200 (≈ 73 µg/mL) | – | –
20 | CN(C)C(=O)c1cc(N(CCCl)CCCl)c([N+](=O)[O-])cc1[N+](=O)[O-] | <0.3 | 310 | 1.4 | 250 | >20 | 130 (≈ 49.3 µg/mL) | – | –
21 | O=C(O)c1cc(N(CCCl)CCCl)c([N+](=O)[O-])cc1[N+](=O)[O-] | 4.7 | 10600 | 1.4 | 19000 | – | 18000 (≈ 6340 µg/mL) | – | >1.2
22 | O=C(c1cc(N2CC2)c([N+](=O)[O-])cc1[N+](=O)[O-])N1CCOCC1 | 800 | 694 | 330 | 30 | 1.7 | – | – | –
23 | CCN(CCCl)c1cc(C(=O)NCCN(C)C)c([N+](=O)[O-])cc1[N+](=O)[O-] | 5 | 570 | 1.9 | 390 | 3.5 | > 38000 | – | –
24 | NC(=O)c1cc(N2CC2)c([N+](=O)[O-])cc1[N+](=O)[O-] [TRETAZICAR] | 37000 | 563 | 50 | 225 | 3.6 | 7900 (≈ 1990 µg/mL) | – | –
